Measurements gathered from unrelated publications.
Each line is one published result; the experiments were not run side by side.
ABL1 T315I phosphorylated: Tyrosine-protein kinase ABL1, phosphorylated (ABL1, Homo sapiens, UniProt P00519, T315I)
ABL1 phosphorylated: Tyrosine-protein kinase ABL1, phosphorylated (ABL1, Homo sapiens, UniProt P00519)
ABL1 non-phosphorylated: Tyrosine-protein kinase ABL1, non-phosphorylated (ABL1, Homo sapiens, UniProt P00519)
ABL1 Q252H non-phosphorylated: Tyrosine-protein kinase ABL1, non-phosphorylated (ABL1, Homo sapiens, UniProt P00519, Q252H)
ABL1 F317I non-phosphorylated: Tyrosine-protein kinase ABL1, non-phosphorylated (ABL1, Homo sapiens, UniProt P00519, F317I)
ABL1 E255K: Tyrosine-protein kinase ABL1 (ABL1, Homo sapiens, UniProt P00519, E255K)
ABL1 Q252H phosphorylated: Tyrosine-protein kinase ABL1, phosphorylated (ABL1, Homo sapiens, UniProt P00519, Q252H)
ABL1 T315I: Tyrosine-protein kinase ABL1 (ABL1, Homo sapiens, UniProt P00519, T315I)
ABL1 Y253F phosphorylated: Tyrosine-protein kinase ABL1, phosphorylated (ABL1, Homo sapiens, UniProt P00519, Y253F)
ABL1 M351T: Tyrosine-protein kinase ABL1 (ABL1, Homo sapiens, UniProt P00519, M351T)

N#Cc1ccc(Nc2ccc3[nH]c(=O)[nH]c3c2)c(Cl)c1
remaining binding (ABL1 T315I phosphorylated; cell-free assay, competition with immobilised ligand; 1 µM): 93%

O=C(c1ccc(Nc2ncc(Cl)c(-c3cc4ccccc4s3)n2)cc1)N1CCC(N2CCCC2)CC1
remaining binding (ABL1 phosphorylated; binding, competition with immobilised ligand; 1 µM): 26%

CC1CCCN1c1nccc(-c2cnn3ncccc23)n1 (stereo not drawn)
remaining binding (Tyrosine-protein kinase ABL1 (ABL1, Homo sapiens, UniProt P00519, H396P); binding; 1 µM): 80%

C=CC(=O)N1CCC(C(=O)NCC(=O)N2CCN(c3nc(-c4cnc(N)nc4C(F)F)nc(N4CCOCC4)n3)CC2)CC1
remaining binding (ABL1 phosphorylated; binding, competition with immobilised ligand; 1 µM): 93%

CN1CCN(c2ccc(Nc3nccc(-c4cccc([N+](=O)[O-])c4)n3)cc2C(F)(F)F)CC1
remaining binding (Tyrosine-protein kinase ABL1 (ABL1, Homo sapiens, UniProt P00519, Y253F); binding; 10 µM): 4%

C[C@@H](c1ccc(-n2cnc3c(N)ncnc32)cc1)N1CCc2nn(C)c(Cc3ccccc3)c2C1=O
remaining binding (ABL1 non-phosphorylated; binding, competition with immobilised ligand; 0.1 µM): 15%

CCC(=O)N[C@@H]1CC[C@H](C(=O)N(C)c2ccc(-c3nc4ccccc4o3)cc2)C1
remaining binding (ABL1 Q252H non-phosphorylated; cell-free assay, competition with immobilised ligand; 1 µM): 77%

O=C(NCCCN1CCOCC1)c1ccc(Nc2ncc(Cl)c(-c3ccc(Cl)s3)n2)cc1
remaining binding (ABL1 Q252H non-phosphorylated; binding, competition with immobilised ligand; 1 µM): 11%

CC1=C(C#N)C(c2ccc3c(c2)c(NC(=O)c2ccccc2C)nn3C)C(C#N)=C(C)N1
remaining binding (ABL1 F317I non-phosphorylated; binding, competition with immobilised ligand; 1 µM): 100%

O=C(Nc1c[nH]nc1C(=O)NC1CCNCC1)c1cc(F)cc(F)c1
remaining binding (ABL1 T315I phosphorylated; binding, competition with immobilised ligand; 1 µM): 98%

CN(C)c1nccc(-c2cnn3ncccc23)n1
remaining binding (ABL1 E255K; binding; 1 µM): 60%

c1cncc(-c2cccc(Nc3nccc(NC4CCCCC4)n3)c2)c1
remaining binding (ABL1 Q252H phosphorylated; binding, competition with immobilised ligand; 10 µM): 24%

COc1cnc(Nc2cccc(S(N)(=O)=O)c2)nc1N1CCN(c2ccccc2)C(=O)C1
remaining binding (Tyrosine-protein kinase ABL1, phosphorylated (ABL1, Homo sapiens, UniProt P00519, F317L); binding, competition with immobilised ligand; 1 µM): 97%

CN1CCN(c2ccc(Nc3nccc(-c4ccccc4)n3)cc2C(F)(F)F)CC1
remaining binding (Tyrosine-protein kinase ABL1 (ABL1, Homo sapiens, UniProt P00519, F317L); binding; 10 µM): 66%

N[C@H]1CCN(c2nccc(-c3cnn4ncccc34)n2)C1
remaining binding (ABL1 T315I; binding; 1 µM): 88%

COc1ncc2cc3ccccc3nc2c1C#N
remaining binding (ABL1 Y253F phosphorylated; cell-free assay, competition with immobilised ligand; 5 µM): 92%

F[C@@H]1CCN(c2nccc(-c3cnn4ncccc34)n2)C1
remaining binding (ABL1 T315I; binding; 1 µM): 100%

CNC(=O)Nc1ccc2c(c1)[C@@]1(CC2)OC(=O)N(CC(=O)N(Cc2ccc(F)cc2)[C@@H](C)C(F)(F)F)C1=O
remaining binding (ABL1 Y253F phosphorylated; cell-free assay, competition with immobilised ligand; 1 µM): 100%

CN(C)c1nccc(-c2cnc3ncccn23)n1
remaining binding (ABL1 E255K; binding; 1 µM): 42%

O=C(NCCCN1CCOCC1)c1ccc(Nc2nccc(-c3cc4ccccc4s3)n2)cc1
remaining binding (ABL1 phosphorylated; binding, competition with immobilised ligand; 1 µM): 37%

CCS(=O)(=O)c1cc2cc(C[C@](O)(CC(C)(C)c3ccc(F)cc3C(N)=O)C(F)(F)F)[nH]c2cn1
remaining binding (ABL1 non-phosphorylated; cell-free assay, competition with immobilised ligand; 1 µM): 100%

CNC(=O)[C@@H]1CC[C@@H](n2c(-c3ccc4cnccc4c3)nc3ccc(C(=O)NCc4cccc(C(N)=O)c4)cc32)C1
remaining binding (ABL1 Y253F phosphorylated; binding, competition with immobilised ligand; 1 µM): 100%

C[C@@H]1CCN(c2nccc(-c3cnn4ncccc34)n2)C1
remaining binding (ABL1 M351T; binding; 1 µM): 100%

Cc1cnc(Nc2ccc(C(=O)N3CCC(N4CCCC4)CC3)cc2)nc1-c1cc2ccccc2s1
remaining binding (Tyrosine-protein kinase ABL1, non-phosphorylated (ABL1, Homo sapiens, UniProt P00519, F317L); binding, competition with immobilised ligand; 1 µM): 59%

Nc1c(C(=O)NCc2ccc(C(=O)NCCCC3CCCCC3)cc2)cnn1-c1ccccc1
remaining binding (ABL1 Q252H phosphorylated; cell-free assay, competition with immobilised ligand; 0.1 µM): 98%

CN(c1nccc(-c2cnn3ncccc23)n1)C1CC1
remaining binding (Tyrosine-protein kinase ABL1 (ABL1, Homo sapiens, UniProt P00519, Q252H); binding; 1 µM): 100%

CCN1CCN(Cc2ccc(C(=O)Nc3ccc(C)c(Oc4ccc5c(c4)CC(=O)N5)c3)cc2C(F)(F)F)CC1
remaining binding (ABL1 Q252H non-phosphorylated; binding, competition with immobilised ligand; 1 µM): 3%

COC(=O)Nc1nc2ccc(C(=O)c3ccccc3)cc2[nH]1
remaining binding (ABL1 phosphorylated; cell-free assay, competition with immobilised ligand; 10 µM): 0.9%

O=C(O)[C@H]1[C@H](Cn2nnc3ccccc3c2=O)CC[C@@H]1C(=O)c1ccc(OCCC2CCOCC2)cc1
remaining binding (Tyrosine-protein kinase ABL1, phosphorylated (ABL1, Homo sapiens, UniProt P00519, F317I); binding; 1 µM): 100%

O=C(c1ccc(Nc2nccc(-c3cc4ccccc4s3)n2)cc1)N1CCC(N2CCCC2)CC1
remaining binding (ABL1 F317I non-phosphorylated; binding, competition with immobilised ligand; 1 µM): 92%

COc1cnc(Nc2cccc(S(N)(=O)=O)c2)nc1N1CCN(c2ccccc2)CC1
remaining binding (ABL1 Q252H non-phosphorylated; binding, competition with immobilised ligand; 1 µM): 78%

CC(=O)N1CCC(c2ccc(C(=O)NC(=N)N)cc2C(F)(F)F)CC1
remaining binding (ABL1 T315I phosphorylated; cell-free assay, competition with immobilised ligand; 1 µM): 95%

c1cnn2ncc(-c3ccnc(N4CCC45COC5)n3)c2c1
remaining binding (ABL1 M351T; binding; 1 µM): 48%

O=C(c1ccc(Nc2ncc(Cl)c(-c3ccc(Cl)s3)n2)cc1)N1CCC(N2CCCC2)CC1
remaining binding (Tyrosine-protein kinase ABL1, phosphorylated (ABL1, Homo sapiens, UniProt P00519, E255K); binding, competition with immobilised ligand; 1 µM): 4.3%

O=C(NCC1CCOCC1)c1n[nH]cc1NC(=O)c1c(F)cccc1F
remaining binding (Tyrosine-protein kinase ABL1, non-phosphorylated (ABL1, Homo sapiens, UniProt P00519, H396P); binding, competition with immobilised ligand; 1 µM): 76%

Nc1ncc2c(n1)-c1c([nH]c3ccc(C#CC4CC4)cc13)CCCC2
remaining binding (Tyrosine-protein kinase ABL1, non-phosphorylated (ABL1, Homo sapiens, UniProt P00519, T315I); binding, competition with immobilised ligand; 1 µM): 79%
